Tests used:
Format in all cases: functional
[1] = tested on: MDA-MB-231; assay: Cytotoxicity against human MDA-MB-231 cells assessed as cell growth at 0.001 uM after 48 hrs by sulforhodamine B assay; conditions: MDA-MB-231, 48 h, read-out: Activity
[2] = tested on: OVCAR-3; assay: Cytotoxicity against human OVCAR-3 cells assessed as cell growth at 10 uM; conditions: read-out: Activity
Procedure, shortened: (§1)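 NCI-60 screen: cells grown in RPMI 1640 with 5% FBS and 2 mM L-glutamine, plated at 5000–40,000 cells/well according to doubling time, and preincubated 24 h at 37 °C, 5% CO2. The single 10 µM dose (DMSO stock) was added, then incubated 48 h. Cells were TCA-fixed and stained with 0.4% SRB, read at 515 nm, and growth % calculated against time-zero and control plates.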

[3] = tested on: SF-539; assay: Cytotoxicity against human SF539 cells assessed as cell growth at 10 uM after 48 hrs by sulforhodamine B assay; conditions: SF-539, 48 h, read-out: Activity
[4] = tested on: HOP-92; assay: Cytotoxicity against human HOP92 cells assessed as cell growth at 100 nM after 48 hrs by sulforhodamine B assay; conditions: HOP-92, 48 h, read-out: Activity
[5] = tested on: SN12C; assay: Cytotoxicity against human SN12C cells assessed as cell growth at 10 uM after 48 hrs by sulforhodamine B assay; conditions: read-out: Activity
[6] = tested on: HT-29; assay: Cytotoxicity against human HT-29 cells assessed as cell growth at 1 uM after 48 hrs by sulforhodamine B assay; conditions: HT-29, 48 h, read-out: Activity
[7] = tested on: NCI-H460; assay: Cytotoxicity against human NCI-H460 cells assessed as cell growth at 100 nM after 48 hrs by sulforhodamine B assay; conditions: NCI-H460, 48 h, read-out: Activity
[8] = tested on: T47D; assay: Growth inhibition of human T47D cells after 48 hrs by sulforhodamine B assay
Procedure, shortened: (§2)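 NCI 60-cell screen, five-dose mode. Cells grown in RPMI 1640 with 5% FBS and 2 mM L-glutamine and plated at 5000-40,000 cells/well according to doubling time. After 24 h preincubation, a Tz plate was TCA-fixed. Five concentrations (10-fold or 1/2 log dilutions) were applied for 48 h at 37 °C. SRB staining read at 515 nm. IC50 taken from [(Ti-Tz)/(C-Tz)]×100 = 50.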

[9] = tested on: OVCAR-3; assay: Cytotoxicity against human OVCAR-3 cells assessed as cell growth at 10 uM after 48 hrs by sulforhodamine B assay; conditions: OVCAR-3, 48 h, read-out: Activity
[10] = tested on: UACC-62; assay: Cytotoxicity against human UACC62 cells assessed as cell growth at 0.01 uM after 48 hrs by sulforhodamine B assay; conditions: UACC-62, 48 h, read-out: Activity
[11] = tested on: BT-549; assay: Cytotoxicity against human BT549 cells assessed as cell growth at 0.001 uM after 48 hrs by sulforhodamine B assay; conditions: BT-549, 48 h, read-out: Activity
Procedure, shortened: (§3)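 NCI-60 five-dose screen. Cells were grown in RPMI 1640 with 5% FBS and 2 mM L-glutamine, plated at 5000–40,000 cells/well and preincubated for 24 h. Time-zero plates were TCA-fixed. DMSO-solubilized drug was added at five concentrations (10-fold or ½-log serial dilutions) for 48 h at 37 °C, 5% CO2. Cells were TCA-fixed, stained with 0.4% SRB and read at 515 nm. Percent growth used time-zero, control and test absorbances.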

[12] = tested on: LOX IMVI; assay: Cytotoxicity against human LOXIMVI cells assessed as cell growth at 0.01 uM after 48 hrs by sulforhodamine B assay; conditions: read-out: Activity
[13] = tested on: 786-0; assay: Cytotoxicity against human 786-0 cells assessed as cell growth at 0.001 uM after 48 hrs by sulforhodamine B assay; conditions: 786-0, 48 h, read-out: Activity; procedure, shortened: as §3
[14] = tested on: MDA-MB-435; assay: Cytotoxicity against human MDA-MB-435 cells assessed as cell growth at 10 uM after 48 hrs by sulforhodamine B assay; conditions: MDA-MB-435, 48 h, read-out: Activity
[15] = tested on: OVCAR-8; assay: Cytotoxicity against human OVCAR8 cells assessed as cell growth at 0.001 uM after 48 hrs by sulforhodamine B assay; conditions: OVCAR-8, 48 h, read-out: Activity
[16] = tested on: MCF7; assay: Cytotoxicity against human MCF7 cells assessed as cell growth at 10 uM; conditions: read-out: Activity; procedure, shortened: as §1
[17] = tested on: UO-31; assay: Growth inhibition of human UO31 cells after 48 hrs by sulforhodamine B assay; conditions: UO-31, 48 h; for CC50: read-out: LC50 (the source's name); procedure, shortened: as §2
[18] = tested on: MDA-MB-231; assay: Growth inhibition of human MDA-MB-231 cells after 48 hrs by sulforhodamine B assay; conditions: MDA-MB-231, 48 h; procedure, shortened: as §2
[19] = tested on: SK-MEL-2; assay: Cytotoxicity against human SK-MEL-2 cells assessed as cell growth at 10 uM after 48 hrs by sulforhodamine B assay; conditions: SK-MEL-2, 48 h, read-out: Activity
[20] = tested on: SNB-75; assay: Cytotoxicity against human SNB75 cells assessed as cell growth at 10 uM after 48 hrs by sulforhodamine B assay; conditions: SNB-75, 48 h, read-out: Activity
[21] = tested on: HL-60(TB); assay: Cytotoxicity against human HL-60(TB) cells assessed as cell growth at 100 nM after 48 hrs by sulforhodamine B assay; conditions: HL-60, 48 h, read-out: Activity
Procedure, shortened: (§4)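 NCI 60-cell panel. Cells are grown in RPMI 1640 with 5% FBS and 2 mM L-glutamine, seeded at 5000–40,000 cells/well according to doubling time, and preincubated 24 h. Time-zero plates are TCA-fixed. Compound from DMSO stock is given at five 10-fold or 1/2-log concentrations for 48 h at 37 °C, 5% CO2. Suspension cells are fixed with 80% TCA (final 16%) and SRB-stained, with absorbance at 515 nm. Percent growth is derived from Tz, control and test readings.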

[22] = tested on: BT-549; assay: Cytotoxicity against human BT549 cells assessed as cell growth at 10 uM after 48 hrs by sulforhodamine B assay; conditions: BT-549, 48 h, read-out: Activity; procedure, shortened: as §3
[23] = tested on: A549; assay: Cytotoxicity against human A549 cells assessed as cell growth at 10 uM after 48 hrs by sulforhodamine B assay; conditions: A549, 48 h, read-out: Activity; procedure, shortened: as §3
[24] = tested on: NCI-H23; assay: Cytotoxicity against human NCI-H23 cells assessed as cell growth at 0.01 uM after 48 hrs by sulforhodamine B assay; conditions: NCI-H23, 48 h, read-out: Activity
[25] = tested on: HT-29; assay: Cytotoxicity against human HT-29 cells assessed as cell growth at 10 uM; conditions: read-out: Activity
Procedure, shortened: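 Single-dose NCI-60 screen at 10 µM. Cells were grown in RPMI 1640 with 5% FBS and 2 mM L-glutamine, then treated for 48 h at 37 °C. Protein was measured by SRB staining with absorbance at 515 nm. Percentage growth was recorded, and inhibition percentage was calculated as 100 minus growth percentage.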

[26] = tested on: HL-60(TB); assay: Cytotoxicity against human HL-60(TB) cells assessed as cell growth at 0.001 uM after 48 hrs by sulforhodamine B assay; conditions: HL-60, 48 h, read-out: Activity; procedure, shortened: as §4
[27] = tested on: SN12C; assay: Cytotoxicity against human SN12C cells assessed as cell growth at 10 uM; conditions: read-out: Activity; procedure, shortened: as §1
[28] = tested on: T47D; assay: Cytotoxicity against human T47D cells assessed as cell growth at 100 nM after 48 hrs by sulforhodamine B assay; conditions: read-out: Activity

Row | Structure (SMILES) | growth at 0.001 µM [1] | growth at 10 µM [2] | growth at 10 µM [3] | growth at 0.1 µM [4] | growth at 10 µM [5] | growth at 1 µM [6] | growth at 0.1 µM [7] | GI50 [8] | LC50 [8] | TGI [8] | growth at 10 µM [9] | growth at 0.01 µM [10] | growth at 0.001 µM [11] | growth at 0.01 µM [12] | growth at 0.001 µM [13] | growth at 10 µM [14] | growth at 0.001 µM [15] | growth at 10 µM [16] | GI50 [17] | TGI [17] | further results
1 | COc1cc(C)cc(-c2nn(CC#N)cc2-c2ccnc(-c3ccc(N(C)C)cc3)c2)c1 | 97% | 2.79% | -38% | 35% | -8% | -29% | 8% | 475 nM | > 100 µM | 17.3 µM | -42% | 86% | 105% | 105% | 101% | -2% | 97% | 10.1% | 619 nM | 98.7 µM | CC50 [17]: > 100 µM; GI50 [18]: 1090 nM; LC50 [18]: > 100 µM; growth at 10 µM [19]: -12%; growth at 10 µM [20]: -8%; growth at 0.1 µM [21]: -3%; growth at 10 µM [22]: -30%; growth at 10 µM [23]: -6%; growth at 0.01 µM [24]: 97%; growth at 10 µM [25]: -7.04%; growth at 0.001 µM [26]: 97%; growth at 10 µM [27]: 24.7%; growth at 0.1 µM [28]: 24%
2 | Cc1cc(O)cc(-c2nn(CC#N)cc2-c2ccnc(-c3ccc(N(C)C)cc3)c2)c1 | 99% | 41.9% | -71% | 73% | -29% | 24% | 90% | 2590 nM | > 100 µM | 12.4 µM | -70% | 96% | 96% | 104% | 102% | -31% | 100% | 14.9% | 3230 nM | 32.5 µM | CC50 [17]: > 100 µM; GI50 [18]: 2940 nM; LC50 [18]: > 100 µM; TGI [18]: 22.6 µM; growth at 10 µM [19]: -46%; growth at 10 µM [20]: -26%; growth at 0.1 µM [21]: 98%; growth at 10 µM [22]: -43%; growth at 10 µM [23]: -8%; growth at 0.01 µM [24]: 96%; growth at 10 µM [25]: 20.5%; growth at 0.001 µM [26]: 100%; growth at 10 µM [27]: 51.2%; growth at 0.1 µM [28]: 82%
3 | COc1cc(C)cc(-c2c(-c3ccnc(-c4ccc(N(C)C)cc4)c3)cnn2CC#N)c1 | 101% | 27% | 2% | -3% | 16% | -51% | -43% | 56 nM | > 100 µM | > 100 µM | 1% | 38% | 93% | 39% | 95% | -23% | 101% | 2.45% | 508 nM | > 100 µM | CC50 [17]: > 100 µM; GI50 [18]: 256 nM; LC50 [18]: > 100 µM; growth at 10 µM [19]: 10%; growth at 10 µM [20]: 11%; growth at 0.1 µM [21]: -26%; growth at 10 µM [22]: -25%; growth at 10 µM [23]: 4%; growth at 0.01 µM [24]: 67%; growth at 10 µM [25]: -33.3%; growth at 0.001 µM [26]: 82%; growth at 10 µM [27]: 29.4%; growth at 0.1 µM [28]: 44%

— ChEMBL document CHEMBL1165950, “Design and synthesis of new potent anticancer pyrazoles with high FLT3 kinase inhibitory selectivity” (Bioorg Med Chem, 2010)
